Several values for one entry are separate records, joined by “and”; a condition that tells them apart may be missing. Equal values may be shown once. Entries after “also recorded” stand apart in the source; their conditions may differ. Bridge positions count the residues as written; N and C are the ends. Square brackets hold non-standard residues; d marks the D form. Peptide text beside a SMILES is read from it.
Experiments:
[1] = system: B16/F1 melanoma cells; experiment: Cellular internalization; type: cell-based, murine; conditions: after 20 min of incubation at 25 °C, acid wash pH 4.5, n=3
How it was run: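 Cells at 2.5×10^5/well were grown overnight at 37 °C and washed with binding medium (MEM, 25 mM HEPES pH 7.4, 0.2% BSA, 0.3 mM 1,10-phenanthroline). They were incubated at 25 °C with ~200,000 cpm HPLC-purified radiopeptide for 20–120 min (n=3). Membrane-bound activity was stripped with 40 mM sodium acetate pH 4.5/0.9% NaCl/0.2% BSA. Cells were lysed in 1 N NaOH for 5 min; both fractions were gamma-counted.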

[2] = system: B16/F1 melanoma cells; experiment: Cellular efflux; type: cell-based, murine; conditions: loaded 2 h at 25 °C, then 2 h of incubation in the culture medium
How it was run: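 B16/F1 cells were seeded at 2.5×10^5/well and grown overnight at 37 °C. They were loaded with radiopeptide for 2 h at 25 °C and rinsed twice with ice-cold PBS. Release into culture medium was then monitored. At 20, 40, 60, 90 and 120 min, surface-bound and intracellular radioactivity were collected separately and gamma-counted.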

[3] = Biodistribution in B16/F1 melanoma-bearing C57 mice; type: in vivo, mouse; conditions: female, C57, mouse, iv, 0.037 MBq, total radioactivity
How it was run: (§1)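 Female C57 mice bore subcutaneous right-flank tumours from 1×10^6 B16/F1 cells (~0.2 g at 10 days). Radiopeptide, 0.037 MBq in pH 7.4 saline, went in via tail vein. Groups of 4 were killed at 0.5, 2, 4 and 24 h; tumours and organs were weighed and gamma-counted. Blood was taken as 6.5% body weight. Blockade: co-injected 10 µg (6.1 nmol) unlabeled NDP-MSH, 2 h. Results as %ID/g or %ID, mean ± SD, n=4.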

[4] = system: B16/F1 melanoma-bearing C57 mice; experiment: as above; type: in vivo, mouse
How it was run: as §1

[5] = system: B16/F1 melanoma-bearing C57 mice; experiment: Effect of L-lysine co-injection on renal and tumor uptake; type: in vivo, mouse; conditions: 2 h post-injection, 15 mg L-lysine
How it was run: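 Groups of 4 tumour-bearing C57 mice received 0.037 MBq radiopeptide mixed with 15 mg L-lysine via injection. Mice were killed at 2 h, and tumours and organs were weighed and gamma-counted. Uptake with versus without L-lysine was compared by unpaired Student's t-test, significance p<0.05.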

[6] = system: B16/F1 melanoma-bearing C57 mice; experiment: Urinary metabolites by radio-HPLC; type: in vivo, mouse; conditions: urine at 2 h post-injection of ~3.7 MBq via tail vein
[7] = system: B16/F1 melanoma-bearing C57 mice; experiment: Melanoma imaging by small animal SPECT/CT; type: in vivo, mouse; conditions: 2 h post-injection of 7.4 MBq via tail vein

SMILES: CC(C)[C@H](NC(=O)[C@@H]1CCCN1C(=O)[C@H](CCCNC(=N)N)NC(=O)[C@H](CS)NC(=O)[C@H](Cc1c[nH]c2ccccc12)NC(=O)[C@H](CCCNC(=N)N)NC(=O)[C@@H](Cc1ccccc1)NC(=O)[C@H](Cc1c[nH]cn1)NC(=O)[C@H](CCC(=O)O)NC(=O)[C@H](CS)NC(=O)[C@H](CS)NC(=O)[C@H](CCCCN)NC(=O)[C@@H]1CC(=O)N[C@@H](CCCNC(=N)N)C(=O)N[C@@H]([C@@H](C)O)C(=O)N[C@@H](CC(=O)O)C(=O)N[C@H](Cc2ccc(O)cc2)C(=O)N1)C(N)=O [^99mTc-RTD-Lys-(Arg^11)CCMSH, metal not drawn] (RTD[dY]DKCCEH[dF]RWCRPV-NH2; lactam N-5)
- Activity internalized in the cells [1]: Approximately 71%
- Activity remained inside the cells (cellular efflux) [2]: 75%
- tissue uptake at 0.5 h ([3]; blood): 15.9 ± 3.97 %ID/g
- tissue uptake at 2 h ([3]; blood): 0.44 ± 0.13 %ID/g
- tissue uptake at 4 h ([3]; blood): 0.55 ± 0.41 %ID/g
- tissue uptake at 24 h ([3]; blood): 0.4 ± 0.21 %ID/g
- tissue uptake at 0.5 h ([3]; bone): 1.66 ± 0.1 %ID/g
- tissue uptake at 2 h ([3]; bone): 0.46 ± 0.11 %ID/g
- tissue uptake at 4 h ([3]; bone): 0.39 ± 0.12 %ID/g
- tissue uptake at 24 h ([3]; bone): 0.23 ± 0.09 %ID/g
- tissue uptake at 0.5 h ([3]; brain): 0.14 ± 0.04 %ID/g
- tissue uptake at 2 h ([3]; brain): 0.03 ± 0.01 %ID/g
- tissue uptake at 4 h ([3]; brain): 0.02 ± 0.01 %ID/g
- tissue uptake at 24 h ([3]; brain): 0.03 ± 0.01 %ID/g
- tissue uptake at 0.5 h ([3]; heart): 1.86 ± 0.21 %ID/g
- tissue uptake at 2 h ([3]; heart): 0.29 ± 0.08 %ID/g
- tissue uptake at 4 h ([3]; heart): 0.19 ± 0.05 %ID/g
- tissue uptake at 24 h ([3]; heart): 0.12 ± 0.02 %ID/g
- tissue uptake dose at 0.5 h ([3]; intestines): 1.73 ± 0.17 %ID
- tissue uptake dose at 2 h ([3]; intestines): 0.84 ± 0.2 %ID
- tissue uptake dose at 4 h ([3]; intestines): 0.72 ± 0.18 %ID
- tissue uptake dose at 24 h ([3]; intestines): 0.48 ± 0.13 %ID
- tissue uptake at 0.5 h ([3]; kidneys): 145 ± 24.6 %ID/g
- tissue uptake at 2 h ([3]; kidneys): 135 ± 23.6 %ID/g
- tissue uptake at 4 h ([3]; kidneys): 106 ± 27.7 %ID/g
- tissue uptake at 24 h ([3]; kidneys): 46.8 ± 14.8 %ID/g
- tissue uptake at 0.5 h ([3]; liver): 2.09 ± 0.04 %ID/g
- tissue uptake at 2 h ([3]; liver): 1.62 ± 0.14 %ID/g
- tissue uptake at 4 h ([3]; liver): 2.01 ± 0.39 %ID/g
- tissue uptake at 24 h ([3]; liver): 1.03 ± 0.1 %ID/g
- tissue uptake at 0.5 h ([3]; lung): 4.27 ± 0.27 %ID/g
- tissue uptake at 2 h ([3]; lung): 0.51 ± 0.37 %ID/g
- tissue uptake at 4 h ([3]; lung): 0.39 ± 0.24 %ID/g
- tissue uptake at 24 h ([3]; lung): 0.23 ± 0.04 %ID/g
- tissue uptake at 0.5 h ([3]; muscle): 0.8 ± 0.38 %ID/g
- tissue uptake at 2 h ([3]; muscle): 0.15 ± 0.05 %ID/g
- tissue uptake at 4 h ([3]; muscle): 0.07 ± 0.02 %ID/g
- tissue uptake at 24 h ([3]; muscle): 0.52 ± 0.1 %ID/g
- tissue uptake at 0.5 h ([3]; pancreas): 0.83 ± 0.4 %ID/g
- tissue uptake at 2 h ([3]; pancreas): 0.11 ± 0.04 %ID/g
- tissue uptake at 4 h ([3]; pancreas): 0.09 ± 0.05 %ID/g
- tissue uptake at 24 h ([3]; pancreas): 0.13 ± 0.07 %ID/g
- tissue uptake at 0.5 h ([3]; skin): 3.99 ± 0.42 %ID/g
- tissue uptake at 2 h ([3]; skin): 0.5 ± 0.19 %ID/g
- tissue uptake at 4 h ([3]; skin): 0.27 ± 0.13 %ID/g
- tissue uptake at 24 h ([3]; skin): 1.01 ± 0.31 %ID/g
- tissue uptake at 0.5 h ([3]; spleen): 1.04 ± 0.33 %ID/g
- tissue uptake at 2 h ([3]; spleen): 0.48 ± 0.2 %ID/g
- tissue uptake at 4 h ([3]; spleen): 0.47 ± 0.18 %ID/g
- tissue uptake at 24 h ([3]; spleen): 0.19 ± 0.13 %ID/g
- tissue uptake at 0.5 h ([3]; stomach): 1.87 ± 0.21 %ID/g
- tissue uptake at 2 h ([3]; stomach): 0.67 ± 0.16 %ID/g
- tissue uptake at 4 h ([3]; stomach): 0.7 ± 0.23 %ID/g
- tissue uptake at 24 h ([3]; stomach): 0.21 ± 0.04 %ID/g
- tissue to tissue ratio at 2 h ([3]; tumor / blood): 42.7
- tissue to tissue ratio at 4 h ([3]; tumor / blood): 25.2
- tissue to tissue ratio at 24 h ([3]; tumor / blood): 14.6
- tissue to tissue ratio at 0.5 h ([3]; tumor / kidneys): 0.1
- tissue to tissue ratio at 2 h ([3]; tumor / kidneys): 0.14
- tissue to tissue ratio at 4 h ([3]; tumor / kidneys): 0.13
- tissue to tissue ratio at 24 h ([3]; tumor / kidneys): 0.12
- tissue to tissue ratio at 0.5 h ([3]; tumor / lung): 3.41
- tissue to tissue ratio at 2 h ([3]; tumor / lung): 36.8
- tissue to tissue ratio at 4 h ([3]; tumor / lung): 35.5
- tissue to tissue ratio at 24 h ([3]; tumor / lung): 25.4
- tissue uptake at 0.5 h ([3]; tumor): 14.6 ± 5.31 %ID/g
- tissue uptake at 2 h ([3]; tumor): 18.8 ± 5.13 %ID/g
- tissue uptake at 4 h ([3]; tumor): 13.8 ± 3.1 %ID/g
- tissue uptake at 24 h ([3]; tumor): 5.84 ± 0.5 %ID/g
- tissue to tissue ratio at 0.5 h ([3]; tumor/liver): 6.97
- tissue to tissue ratio at 2 h ([3]; tumor/liver): 11.6
- tissue to tissue ratio at 4 h ([3]; tumor/liver): 6.89
- tissue to tissue ratio at 24 h ([3]; tumor/liver): 5.67
- tissue to tissue ratio at 0.5 h ([3]; tumor/muscle): 18.2
- tissue to tissue ratio at 2 h ([3]; tumor/muscle): 125
- tissue to tissue ratio at 4 h ([3]; tumor/muscle): 198
- tissue to tissue ratio at 24 h ([3]; tumor/muscle): 11.2
- dose excreted at 0.5 h ([3]; urine): 28.6 ± 8.85%
- dose excreted at 2 h ([3]; urine): 54.8 ± 5.65%
- dose excreted at 4 h ([3]; urine): 61.2 ± 5.56%
- dose excreted at 24 h ([3]; urine): 82.2 ± 4.69%
- Uptake ratio Tumor/Blood ([4]; 0.5 h post-injection): 0.91
- Uptake ratio Tumor/Blood ([4]; 2 h post-injection, NDP blockade): 5.70
- Reduction of renal uptake by L-lysine co-injection ([5]; versus without L-lysine): 55% and 40–50%
- Effect of L-lysine co-injection on tumor uptake ([5]; p>0.05): didn't affect the tumor uptake; also recorded: without affecting their tumor uptake
- Remained intact in the urine [6]: Approximately 70%
- Transformed to a more hydrophobic compound in the urine [6]: 30%
- Visualization of flank B16/F1 melanoma lesions by SPECT/CT [7]: clearly visualized

— paper PMC3866226 (Molecular pharmaceutics, 2013)
